The values that follow come from ChEMBL document CHEMBL3286330, “Multivalent design of long-acting β(2)-adrenoceptor agonists incorporating biarylamines” (Bioorg Med Chem Lett, 2014).

T1 sequence (P07550 whole entry): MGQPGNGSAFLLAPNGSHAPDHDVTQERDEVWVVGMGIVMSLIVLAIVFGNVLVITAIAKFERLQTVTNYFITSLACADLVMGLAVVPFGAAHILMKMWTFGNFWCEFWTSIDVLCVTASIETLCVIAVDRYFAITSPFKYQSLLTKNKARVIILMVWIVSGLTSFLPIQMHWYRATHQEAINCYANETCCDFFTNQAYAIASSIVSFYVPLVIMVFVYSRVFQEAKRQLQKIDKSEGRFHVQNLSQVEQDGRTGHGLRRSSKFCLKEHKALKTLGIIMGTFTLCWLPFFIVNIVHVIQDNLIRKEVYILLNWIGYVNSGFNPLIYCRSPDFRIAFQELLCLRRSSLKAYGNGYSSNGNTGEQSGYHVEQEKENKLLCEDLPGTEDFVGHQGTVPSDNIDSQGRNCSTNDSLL

The first assay concerns the target T1, Beta-2 adrenergic receptor (Homo sapiens, UniProt P07550). Kind of assay: Agonist activity at human recombinant beta2 receptor assessed as cAMP accumulation by radioimmunoassay and cell based assay. Format: functional.
As usually defined, the EC50 is the concentration giving half of the maximal effect. Consider `OCc1cc(C(O)CNCCc2ccc(Nc3ccc4ccccc4c3)cc2)ccc1O` (racemic), for which the EC50 was 2.51 nM.

For the compound `COc1ccc(Nc2ccc(CCNCC(O)c3ccc(O)c(CO)c3)cc2)cc1` (racemic), the EC50 was 3.98 nM.

For the compound `OCc1cc(C(O)CNCCc2ccc(Nc3cccc4ccccc34)cc2)ccc1O` (racemic), the EC50 was 200 nM.

As to `OCc1cc(C(O)CNCCc2ccc(Nc3ccc4c(c3)CCC4)cc2)ccc1O` (racemic), the EC50 was 7.94 nM.

Turning to `OCc1cc(C(O)CNCCc2ccc(Nc3ccc(-c4ccccc4)cc3)cc2)ccc1O` (racemic), the EC50 is 7.94 nM.

Consider `OCc1cc(C(O)CNCCc2ccc(Nc3cccc(-c4ccccc4)c3)cc2)ccc1O` (racemic), for which the EC50 is 2 nM.

For the compound `COc1ccc(Nc2ccc(CCNCC(O)c3ccc(O)c(CO)c3)cc2)cc1-c1ccccc1` (racemic), the EC50 was 1.26 nM.

Regarding `COc1cccc(Nc2ccc(CCNCC(O)c3ccc(O)c(CO)c3)cc2)c1` (racemic), the EC50 was 10 nM.

Turning to `CCOc1ccc(Nc2ccc(CCNCC(O)c3ccc(O)c(CO)c3)cc2)cc1` (racemic), the EC50 is 1.26 nM.

Regarding `CSc1ccc(Nc2ccc(CCNCC(O)c3ccc(O)c(CO)c3)cc2)cc1` (racemic), the EC50 is 2.51 nM.

Consider `CC(C)Oc1ccc(Nc2ccc(CCNCC(O)c3ccc(O)c(CO)c3)cc2)cc1` (racemic), for which the EC50 was 2.51 nM.

In the case of `OCc1cc(C(O)CNCCc2ccc(Nc3ccc(O)cc3)cc2)ccc1O` (racemic), the EC50 was 200 nM.

In the case of `OCc1cc(C(O)CNCCc2ccc(Nc3ccc(F)cc3)cc2)ccc1O` (racemic), the EC50 is 31.6 nM.

For the compound `COC(=O)c1ccc(Nc2ccc(CCNCC(O)c3ccc(O)c(CO)c3)cc2)cc1` (racemic), the EC50 was 6.31 nM.

The target in the next assay is T1, Beta-2 adrenergic receptor. Kind of assay: Displacement of [3H]dihydroalprenolol from beta2 receptor (unknown origin) by liquid scintillation counting and cell based assay.
The term Ki denotes a measure of affinity in units of concentration, obtained from inhibition or displacement. As for `OCc1cc(C(O)CNCCc2ccc(Nc3ccc4ccccc4c3)cc2)ccc1O` (racemic), the affinity corresponds to a Ki of 316 nM.

As to `COc1ccc(Nc2ccc(CCNCC(O)c3ccc(O)c(CO)c3)cc2)cc1` (racemic), the affinity, expressed as Ki, was 1260 nM.

`OCc1cc(C(O)CNCCc2ccc(Nc3cccc4ccccc34)cc2)ccc1O` (racemic) had a Ki of 6310 nM.

As for `OCc1cc(C(O)CNCCc2ccc(Nc3ccc4c(c3)CCC4)cc2)ccc1O` (racemic), the Ki was 794 nM.

Turning to `OCc1cc(C(O)CNCCc2ccc(Nc3ccc(-c4ccccc4)cc3)cc2)ccc1O` (racemic), the Ki was 316 nM.

With `OCc1cc(C(O)CNCCc2ccc(Nc3cccc(-c4ccccc4)c3)cc2)ccc1O` (racemic), the Ki was 316 nM.

The compound `COc1ccc(Nc2ccc(CCNCC(O)c3ccc(O)c(CO)c3)cc2)cc1-c1ccccc1` (racemic) gave a Ki of 63.1 nM.

Compound `COc1cccc(Nc2ccc(CCNCC(O)c3ccc(O)c(CO)c3)cc2)c1` (racemic) had a Ki of 631 nM.

`CCOc1ccc(Nc2ccc(CCNCC(O)c3ccc(O)c(CO)c3)cc2)cc1` (racemic) had a Ki of 158 nM.

For the compound `CSc1ccc(Nc2ccc(CCNCC(O)c3ccc(O)c(CO)c3)cc2)cc1` (racemic), the Ki was 79.4 nM.

`CC(C)Oc1ccc(Nc2ccc(CCNCC(O)c3ccc(O)c(CO)c3)cc2)cc1` (racemic) had a Ki of 100 nM.

With `OCc1cc(C(O)CNCCc2ccc(Nc3ccc(O)cc3)cc2)ccc1O` (racemic), the Ki is 1580 nM.

Regarding `OCc1cc(C(O)CNCCc2ccc(Nc3ccc(F)cc3)cc2)ccc1O` (racemic), the Ki was 1260 nM.

Compound `COC(=O)c1ccc(Nc2ccc(CCNCC(O)c3ccc(O)c(CO)c3)cc2)cc1` (racemic) gave a Ki of 251 nM.

In turn, `O=CNc1cc([C@@H](O)CNCCc2ccc(NC[C@H](O)c3ccccc3)cc2)ccc1O` [MILVETEROL] had a Ki of 3.16 nM.

The target in a further assay is Beta-1 adrenergic receptor (Homo sapiens, UniProt P08588). Kind of assay: Displacement of [3H]dihydroalprenolol from beta1 receptor (unknown origin) by liquid scintillation counting and cell based assay. On the technique in general: Loss of bound radioactivity is the signal in a displacement assay; it reports binding, not function.
Chain of Beta-1 adrenergic receptor (P08588 whole entry): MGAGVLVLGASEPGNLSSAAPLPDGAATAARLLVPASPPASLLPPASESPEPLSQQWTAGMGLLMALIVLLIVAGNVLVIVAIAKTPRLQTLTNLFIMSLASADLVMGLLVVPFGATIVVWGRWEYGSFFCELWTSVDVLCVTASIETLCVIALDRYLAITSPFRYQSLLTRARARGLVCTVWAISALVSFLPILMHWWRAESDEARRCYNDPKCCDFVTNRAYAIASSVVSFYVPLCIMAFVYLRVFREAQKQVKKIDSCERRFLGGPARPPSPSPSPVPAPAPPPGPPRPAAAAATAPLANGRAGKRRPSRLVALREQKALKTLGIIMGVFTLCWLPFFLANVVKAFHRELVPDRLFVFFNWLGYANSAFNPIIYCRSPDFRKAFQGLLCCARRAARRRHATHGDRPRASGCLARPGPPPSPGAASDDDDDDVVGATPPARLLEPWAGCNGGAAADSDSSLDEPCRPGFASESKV
Compound `OCc1cc(C(O)CNCCc2ccc(Nc3ccc4ccccc4c3)cc2)ccc1O` (racemic) showed a Ki of 12600 nM.

The compound `COc1ccc(Nc2ccc(CCNCC(O)c3ccc(O)c(CO)c3)cc2)cc1` (racemic) had a Ki of 31600 nM.

For `OCc1cc(C(O)CNCCc2ccc(Nc3cccc4ccccc34)cc2)ccc1O` (racemic), the Ki was 31600 nM.

In turn, `OCc1cc(C(O)CNCCc2ccc(Nc3ccc4c(c3)CCC4)cc2)ccc1O` (racemic) gave a Ki of 25100 nM.

In turn, `OCc1cc(C(O)CNCCc2ccc(Nc3ccc(-c4ccccc4)cc3)cc2)ccc1O` (racemic) gave an inhibition constant Ki of 12600 nM.

In the case of `OCc1cc(C(O)CNCCc2ccc(Nc3cccc(-c4ccccc4)c3)cc2)ccc1O` (racemic), the affinity, expressed as Ki, was 12600 nM.

The compound `COc1ccc(Nc2ccc(CCNCC(O)c3ccc(O)c(CO)c3)cc2)cc1-c1ccccc1` (racemic) gave a Ki of 20000 nM.

Compound `COc1cccc(Nc2ccc(CCNCC(O)c3ccc(O)c(CO)c3)cc2)c1` (racemic) showed a Ki of 12600 nM.

`CCOc1ccc(Nc2ccc(CCNCC(O)c3ccc(O)c(CO)c3)cc2)cc1` (racemic) had a Ki of 31600 nM.

`CSc1ccc(Nc2ccc(CCNCC(O)c3ccc(O)c(CO)c3)cc2)cc1` (racemic): affinity was put at a Ki of 7940 nM.

The compound `CC(C)Oc1ccc(Nc2ccc(CCNCC(O)c3ccc(O)c(CO)c3)cc2)cc1` (racemic) had a Ki of 15800 nM.

Take `OCc1cc(C(O)CNCCc2ccc(Nc3ccc(O)cc3)cc2)ccc1O` (racemic): the Ki is 39800 nM.

On to `OCc1cc(C(O)CNCCc2ccc(Nc3ccc(F)cc3)cc2)ccc1O` (racemic), for which the Ki is 7940 nM.

With `COC(=O)c1ccc(Nc2ccc(CCNCC(O)c3ccc(O)c(CO)c3)cc2)cc1` (racemic), the affinity, expressed as Ki, was 10000 nM.

With `O=CNc1cc([C@@H](O)CNCCc2ccc(NC[C@H](O)c3ccccc3)cc2)ccc1O` [MILVETEROL], affinity was put at a Ki of 10000 nM.

A further assay deals with T2, Beta-2 adrenergic receptor (Cavia porcellus, UniProt Q8K4Z4). Kind of assay: Agonist activity at beta2 receptor in guinea pig trachea assessed as fast onset of inhibition of electrically stimulated contraction.
T2 sequence (Q8K4Z4 whole entry): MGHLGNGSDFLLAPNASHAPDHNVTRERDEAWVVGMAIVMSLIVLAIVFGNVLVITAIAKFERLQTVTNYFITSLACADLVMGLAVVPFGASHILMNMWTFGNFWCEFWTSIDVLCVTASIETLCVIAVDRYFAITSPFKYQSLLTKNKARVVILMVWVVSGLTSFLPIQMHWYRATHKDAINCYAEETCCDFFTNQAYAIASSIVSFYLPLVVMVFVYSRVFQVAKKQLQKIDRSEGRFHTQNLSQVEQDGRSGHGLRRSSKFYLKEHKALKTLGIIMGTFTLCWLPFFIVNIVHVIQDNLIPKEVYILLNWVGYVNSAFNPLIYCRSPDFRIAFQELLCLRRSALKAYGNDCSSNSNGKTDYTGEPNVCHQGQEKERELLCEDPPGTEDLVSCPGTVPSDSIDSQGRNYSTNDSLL
`O=CNc1cc([C@@H](O)CNCCc2ccc(NC[C@H](O)c3ccccc3)cc2)ccc1O` [MILVETEROL]: the EC50 is 0.0501 nM.

In another assay the target is T2, Beta-2 adrenergic receptor. Briefly: Agonist activity at beta2 receptor in guinea pig trachea assessed as slow onset of inhibition of electrically stimulated contraction. The method, boiled down:
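Guinea pigs pretreated with 6-hydroxy-dopamine (200 mg/kg i.p.) 24 h before. Opened 5 mm tracheal rings between platinum electrodes in normal-K+ (4.7 mM) Krebs at 37 °C with 10 µM indomethacin, 1 µM choline, 3 µM guanethidine. Field stimulation: 9 V, 10 Hz, 1 ms pulses, 10 s train every 100 s. Resting tension 1 g, 1 h equilibration. Onset is the time to maximum effect at an EC80 concentration; slow is >30 min.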
For the compound `CCOc1ccc(Nc2ccc(CCNCC(O)c3ccc(O)c(CO)c3)cc2)cc1` (racemic), the EC50 is 200 nM.

For the compound `OCc1cc(C(O)CNCCCCCCOCCCCc2ccccc2)ccc1O` (stereo not drawn) [SALMETEROL], the EC50 is 31.6 nM.

For another assay, the target named is Beta-3 adrenergic receptor (Homo sapiens, UniProt P13945). Kind of assay: Agonist activity at human recombinant beta3 receptor assessed as cAMP accumulation by radioimmunoassay and cell based assay.
Chain of Beta-3 adrenergic receptor (P13945 whole entry): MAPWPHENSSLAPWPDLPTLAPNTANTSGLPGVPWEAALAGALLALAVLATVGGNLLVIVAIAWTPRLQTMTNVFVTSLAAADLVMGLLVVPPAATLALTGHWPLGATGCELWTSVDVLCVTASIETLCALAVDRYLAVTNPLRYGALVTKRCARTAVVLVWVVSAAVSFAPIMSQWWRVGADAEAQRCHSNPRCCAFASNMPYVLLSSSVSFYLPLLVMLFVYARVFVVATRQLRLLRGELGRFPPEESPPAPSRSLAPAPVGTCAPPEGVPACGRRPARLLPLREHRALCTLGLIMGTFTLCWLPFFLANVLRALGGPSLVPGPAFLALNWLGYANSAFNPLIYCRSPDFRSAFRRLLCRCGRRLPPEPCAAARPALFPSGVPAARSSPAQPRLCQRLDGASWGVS
`OCc1cc(C(O)CNCCCCCCOCCCCc2ccccc2)ccc1O` (stereo not drawn) [SALMETEROL]: the half-maximal effective concentration (EC50) is 1000 nM.

The species entered for the next assay is Homo sapiens. Briefly: Selectivity ratio Ki for beta1 receptor (unknown origin) to Ki for beta2 receptor (unknown origin).
Regarding `OCc1cc(C(O)CNCCc2ccc(Nc3ccc4ccccc4c3)cc2)ccc1O` (racemic), the Ratio Ki came out at 34.

With `COc1ccc(Nc2ccc(CCNCC(O)c3ccc(O)c(CO)c3)cc2)cc1` (racemic), the Ratio Ki was 27.

On to `OCc1cc(C(O)CNCCc2ccc(Nc3cccc4ccccc34)cc2)ccc1O` (racemic), for which the Ratio Ki amounted to 5.4.

In the case of `OCc1cc(C(O)CNCCc2ccc(Nc3ccc4c(c3)CCC4)cc2)ccc1O` (racemic), the Ratio Ki was found to be 31.

As for `OCc1cc(C(O)CNCCc2ccc(Nc3ccc(-c4ccccc4)cc3)cc2)ccc1O` (racemic), the Ratio Ki stood at 36.

For `OCc1cc(C(O)CNCCc2ccc(Nc3cccc(-c4ccccc4)c3)cc2)ccc1O` (racemic), the Ratio Ki is 40.

Regarding `COc1ccc(Nc2ccc(CCNCC(O)c3ccc(O)c(CO)c3)cc2)cc1-c1ccccc1` (racemic), the Ratio Ki was determined as 319.

On to `COc1cccc(Nc2ccc(CCNCC(O)c3ccc(O)c(CO)c3)cc2)c1` (racemic), for which the Ratio Ki turned out to be 17.

As to `CCOc1ccc(Nc2ccc(CCNCC(O)c3ccc(O)c(CO)c3)cc2)cc1` (racemic), the Ratio Ki is 178.

As to `CSc1ccc(Nc2ccc(CCNCC(O)c3ccc(O)c(CO)c3)cc2)cc1` (racemic), the Ratio Ki stood at 81.

With `CC(C)Oc1ccc(Nc2ccc(CCNCC(O)c3ccc(O)c(CO)c3)cc2)cc1` (racemic), the Ratio Ki amounted to 158.

Regarding `OCc1cc(C(O)CNCCc2ccc(Nc3ccc(O)cc3)cc2)ccc1O` (racemic), the Ratio Ki came to 23.

On to `OCc1cc(C(O)CNCCc2ccc(Nc3ccc(F)cc3)cc2)ccc1O` (racemic), for which the Ratio Ki was determined as 6.5.

Take `COC(=O)c1ccc(Nc2ccc(CCNCC(O)c3ccc(O)c(CO)c3)cc2)cc1` (racemic): the Ratio Ki was found to be 36.

For `O=CNc1cc([C@@H](O)CNCCc2ccc(NC[C@H](O)c3ccccc3)cc2)ccc1O` [MILVETEROL], the Ratio Ki is 3030.
